Results gathered from unrelated publications.
Protocols differ between the studies behind these lines.
Read-out: enzyme activity
Mode: inhibitor
EGFR: Epidermal growth factor receptor (EGFR, Homo sapiens, UniProt P00533)
CDK6 with cyclin D3: Cyclin-dependent kinase 6, with cyclin D3 (CDK6, Homo sapiens, UniProt Q00534)
YCK2: Serine/threonine protein kinase YCK2 (YCK2, Candida albicans, UniProt A0A1D8PKB4)
CA2: Carbonic anhydrase 2 (CA2, Bos taurus, UniProt P00921)
MTOR: Serine/threonine-protein kinase mTOR (MTOR, Homo sapiens, UniProt P42345)

target | method | IC50 [nM] | SMILES
EGFR | – | 880 | Nc1cc(N2C(=O)c3ccccc3C2=O)nc(SCC(=O)NN=Cc2ccc(Cl)cc2)n1
CDK6 with cyclin D3 | radiometric | 3550 | CNS(=O)(=O)c1ccc(Nc2ncc(C(F)(F)F)c(N3CCC[C@](C)(O)C3)n2)c(C)c1
EGFR | – | 324 | CC(=O)c1nc2ccccc2n1Cc1cn([C@@H]2O[C@H](CO)[C@H](O)[C@H](O)[C@H]2O)nn1
DNA-3-methyladenine glycosylase (Homo sapiens, UniProt P29372) | – | > 99000 | Clc1ccc(Nc2ccncc2)cc1Cl
YCK2 | ADP detection | 550 | Cn1cc(-c2ccnc3ccccc23)c(-c2ccccn2)n1
CA2 | absorbance | 62.7 | NS(=O)(=O)c1ccc(Nc2nc3nc(=S)[nH]c(-c4cccc(O)c4)c3s2)cc1
CDK6 with cyclin D3 | radiometric | 62 | CNS(=O)(=O)c1ccc(Nc2ncc3cc(Cl)c(=O)n(C4CCCC4)c3n2)c(C)c1
CA2 | absorbance | 83 | C[C@@H]1O[C@@H](O[C@H]2[C@H](Oc3cc(O)c4c(c3)O[C@H](c3ccc(O)cc3)CC4=O)O[C@H](CO)[C@@H](O)[C@@H]2O)[C@H](O)[C@H](O)[C@H]1O
MTOR | FRET | 330 | C[C@H]1COCCN1c1nc(N2CCOC[C@@H]2C)c2ccc(-c3cccc(C(=O)NCCOCCOCCOCCONC(=O)c4ccc(F)c(F)c4Nc4ccc(I)cc4F)c3)nc2n1
CDK6 with cyclin D3 | radiometric | 715 | CNS(=O)(=O)c1ccc(Nc2ncc(C(F)(F)F)c([C@H]3CC[C@](C)(O)CC3)n2)c(C)c1
EGFR | – | 1130 | O=C1CCC(N2C(=O)c3ccccc3C2=O)C(=O)N1 (stereo not drawn)
EGFR | – | 75 | O=C(/C=C/c1ccc(F)cc1)c1nc2ccccc2n1Cc1cn([C@@H]2OC[C@@H](O)[C@H](O)[C@H]2O)nn1
Ferroptosis suppressor protein 1 (AIFM2, Homo sapiens, UniProt Q9BRQ8, S364A/T363A) | absorbance | 61 | COc1ccc(N2CCN(Cc3cn4c(-c5ccc(Br)cc5)nnc4s3)CC2)cc1
EGFR | ELISA | 183 | O=C1/C(=C/c2ccc3ccccc3c2O)NC(=S)N1c1ccccc1
EGFR | – | 988 | CCCCNC(c1ccccc1)c1c(N)[nH]c(=O)[nH]c1=O (stereo not drawn)
Serine/threonine-protein kinase B-raf (BRAF, Homo sapiens, UniProt P15056) | ADP detection | 15.3 | Cc1cc2c(C(N)=O)c(N)n(-c3c(C)ccc(O)c3C)c2nc1C
EGFR | TR-FRET | < 0.5 | COc1c(Cl)cccc1Nc1c(-c2ccncc2OC[C@@H]2COCCO2)[nH]c2c1C(=O)NCC2
Neutrophil elastase (ELANE, Homo sapiens, UniProt P08246) | absorbance | > 100000 | N=C(N)c1ccc(OCCCCCOc2ccc(C(=N)N)cc2)cc1
MTOR | FRET | 28 to 40 | COc1ccc(-c2ccc3c(N4CCOC[C@@H]4C)nc(N4CCOC[C@@H]4C)nc3n2)cc1COCCOCCOCCOCCONC(=O)c1ccc(F)c(F)c1Nc1ccc(I)cc1F
YCK2 | ADP detection | 4900 | c1ccc(-c2[nH]ccc2-c2ccnc3ccccc23)nc1
Serine/threonine-protein kinase B-raf (BRAF, Homo sapiens, UniProt P15056, V600E) | – | 17500 | NS(=O)(=O)c1ccc(-n2nc(C(=O)NN=Cc3ccccc3O)cc2-c2ccccc2)cc1
SRSF protein kinase 3 (SRPK3, Homo sapiens, UniProt Q9UPE1) | FRET | 5700 | N#Cc1ccc(NC(=O)Nc2ccccc2)cc1
YCK2 | ADP detection | 1000 | c1ccc(Cn2cc(-c3ccnc4ccccc34)c(-c3ccccn3)n2)cc1
SMUG1 (Homo sapiens, UniProt Q53HV7) | – | > 100000 | Nc1cnccc1Nc1ccc(Cl)c(Cl)c1
